# Screens: PubChem, Sanford-Burnham Center for Chemical Genomics
# EBI2 block: blocks human EBI2 receptor beta-arrestin signaling; P32249; EBI2 beta-arrestin recruitment, luminescence, 7a,25-OHC stimulated; inhibition, % at 5 µM; actives 0.81% (n = 360,000); AID 651636; in the data active = inhibition above about 38%;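 also: enzyme fragment complementation signal reports receptor beta-arrestin coupling in cells; 0% = agonist plus DMSO wells and 100% = wells without agonist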
# APJ antag: antagonists of human APJ apelin receptor | P35414 | CHO-K1 APJ beta-arrestin complementation, luminescence | actives 0.32% (n = 330,000) | AID 2521 | inhibition, % at 20 µM;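 active = inhibition above about 40% at 20 µM, limit read from the data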;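 also: cells challenged with 10 nM apelin-13 agonist together with compound; plate controls were apelin-13 plus DMSO wells for no effect and DMSO wells lacking apelin-13 for full effect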
# APJ ag: agonists of human APJ apelin receptor. P35414. CHO-K1 APJ PathHunter beta-arrestin, luminescence; 0% DMSO wells, 100% apelin. activation, % at 20 µM. actives 0.11% (n = 330,000). AID 2520;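 active = activation more than six SD over the plate average, tested at 20 µM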;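 also: 0% = DMSO alone and 100% = apelin-13 at 10 nM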
#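 Test system: CHO-K1 APJ beta-arrestin complementation cell line. Amount: cell density 1000 per well. Controls: DMSO negative, 10 nM Apelin-13 positive. Signal: luminescent beta-gal fragment complementation, chemiluminescent substrate. Read-out basis: agonist-driven arrestin binding to APJ. Timing: compound stimulation 90 min at 25 °C, detection 60 min.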
# CXCR6 inh: inhibitors of human CXCR6 receptor; O00574; CHO-K1 PathHunter CXCR6 beta-arrestin, luminescence; inhibition, % at 20 µM; actives 0.36% (n = 360,000); AID 602244; in the data active = inhibition above about 34%, passing the limit was not always enough;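 also: antagonist mode with CXCL16 agonist at 10 nM final; 0% = 10 nM CXCL16 with DMSO and 100% = unstimulated wells without agonist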
# Target sequence (O00574 whole entry, looked up): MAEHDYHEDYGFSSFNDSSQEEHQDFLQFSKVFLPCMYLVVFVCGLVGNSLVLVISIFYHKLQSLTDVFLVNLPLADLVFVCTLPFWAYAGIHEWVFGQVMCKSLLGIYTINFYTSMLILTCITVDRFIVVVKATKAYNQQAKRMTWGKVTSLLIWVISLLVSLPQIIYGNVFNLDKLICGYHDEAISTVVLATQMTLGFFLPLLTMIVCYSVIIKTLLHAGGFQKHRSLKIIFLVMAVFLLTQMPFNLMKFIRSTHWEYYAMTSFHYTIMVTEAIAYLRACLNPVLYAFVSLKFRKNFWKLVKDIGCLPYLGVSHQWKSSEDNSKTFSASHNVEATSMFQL
# CCR6 antag: CCR6 (human) receptor antagonism. P51684. CHO-K1 CCR6 PathHunter beta-arrestin, luminescence, CCL20-stimulated. inhibition, % at 20 µM. actives 0.49% (n = 340,000). AID 493098;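 active = compounds whose inhibition of the agonist-driven luminescence signal at 20 µM reaches about 50%, limit read from the data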;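 also: cells stimulated with CCL20 at 14 nM final; plate controls were DMSO with CCL20 for no effect and DMSO without agonist for full effect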
# EBI2 antag conf: EBI2 (human) antagonism, single concentration confirmation | shares compounds with EBI2 block | EBI2 beta-arrestin luminescence, 7a,25-OHC antagonism | inhibition, % at 5 µM | actives 29% (n = 2,400);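 active = inhibition of at least 50%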
# EBI2 ag: activates EBI2, counter-screen for EBI2 antagonists | shares compounds with EBI2 block | EBI2-expressing cells, agonist mode, luminescence, 60 min; 0% vehicle, 100% 7α,25-dihydroxycholesterol control | activation, % at 5 µM | 2,400 tested, under 10 active;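 active = activation of at least 50%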
# bGal counter: counter-screen for EBI2 antagonists: E. coli beta-galactosidase inhibition; shares compounds with EBI2 block; actives 1% (n = 2,400); purified beta-galactosidase, luminescent Galacton Star, 15 min; inhibition, % at 5 µM;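 active = replicate-average signal at least 3 plate SD below neutral wells, shown as high inhibition, flagging enzyme-inhibiting false positives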;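 also: 0% = DMSO wells with enzyme and 100% = wells lacking enzyme; higher means stronger loss of beta-gal luminescence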
# Starred values were filed as active, the others as inactive; . = no result given; ! = not confirmed by another sample. Most compounds without a hit are left out; they make up all but 1.5% or so of the library.
SMILES,EBI2 block,APJ antag,APJ ag,CXCR6 inh,CCR6 antag,EBI2 antag conf,EBI2 ag,bGal counter
COCCOC(=O)c1c(NC(=O)CN2CCc3ccccc32)sc(C(N)=O)c1C,70*,4,0,-8,5,22,-1,-11
CCCNC(=O)C1(C)CCCN(C(=O)c2cc(F)ccc2C)C1 (configuration not stated),-12,.,.,-5,.,.,.,.
COc1ccc(NC(=O)CN(C)C(=O)C2CCCO2)cc1 (configuration not stated),-3,13,-1,7,8,.,.,.
Brc1ccc(OCc2nnc(SCC3CCCCC3)o2)cc1,69*,-16,3,3,6,27,1,-6
COc1ccc([C@H]2CC(=O)C=C(c3ccc4ccccc4c3)C2)cc1OC,62*,3,-4,10,5,51*,-2,1
COC(=O)C1CCN(C(=O)/C=C/c2ccc(OC)cc2)CC1,87*,-1,-3,-1,7,76*,2,-2
Cc1sc2ncnc(N3CCC(C(=O)NNC(=O)COc4ccc(Br)cc4)CC3)c2c1C,57*,8,0,-7,1,36,-1,-9
CCc1ccc(N2CC(C(=O)OCC(=O)Nc3ccc([N+](=O)[O-])cc3)CC2=O)cc1 (configuration not stated),-4,-5,-3,-2,15,.,.,.
O=C(Cc1ccccc1)Nc1ccccc1N1CCN(c2ccccc2)CC1,41*,19,2,24,30,10,0,7
Cc1cccc(Oc2ncnc(N)c2[N+](=O)[O-])c1C,0,7,-10,-1,2,.,.,.
Cc1ccc(C(=O)N2CCN(Cc3ccc4c(c3)OCO4)CC2)o1,-4,-7,2,-6,18,.,.,.
O=C(COC(=O)c1cccc([N+](=O)[O-])c1)Nc1ncc(Br)s1,1,5,-2,-6,10,.,.,.
CC1(C(=O)Nc2ccc3[nH]ncc3c2)CCN1C(=O)CC(c1ccccc1)c1ccccc1 (configuration not stated),48*,.,.,8,.,13,0,-11
C[n+]1cccc(O)c1SCc1ccccc1,-9,-22,0,5,3,.,.,.
CCC1C(=O)C(C)(C)C(=O)OC1c1ccc([N+](=O)[O-])cc1 (configuration not stated),22,.,.,-1,-2,.,.,.
Nc1nonc1-n1nnc(C(=O)N/N=C/c2cccc(F)c2)c1CN1CCCCCC1,0,-3,-4,3,14,.,.,.
Cc1oc2c(c(=O)c1C)C(=O)CC(c1ccccc1)C2 (configuration not stated),-4,7,-4,14,-4,.,.,.
COc1cc2c(cc1OC)CN(C(=O)CSc1ccccc1C)CC2,-1,9,0,-12,-7,.,.,.
COc1ccc(/C=C2\SC(N3CCCCC3)=NC2=O)cc1,54*,21,1,0,5,30,5,5
CC1(NC(=O)Nc2cc([N+](=O)[O-])ccc2O)CCS(=O)(=O)C1 (configuration not stated),4,34,-5,20,26,.,.,.
CN(C)CCCN(C(=O)c1ccc(S(=O)(=O)N2CCc3ccccc32)cc1)c1nc2ccc(F)cc2s1,-1,-4,2,0,19,.,.,.
O=C(COc1ccc2ccccc2c1)N1CCN(c2ccccc2O)CC1,71*,-2,-3,-8,-14,62*,0,-8
COc1ccc(-n2nnc3c(SCC(=O)N4CCCc5ccccc54)ncnc32)cc1,42*,-3,-3,-1,11,4,1,6
Cc1ccc(-c2cc3nc(-c4ccccc4)cc(NCCCO)n3n2)cc1,47*,.,.,6,.,35,0,-10
C=CCOC(=O)C1=C(C)NC(=O)NC1c1cc2c(cc1Br)OCO2 (configuration not stated),-4,16,1,0,6,.,.,.
SMILES,EBI2 block,APJ antag,APJ ag,CXCR6 inh,CCR6 antag,EBI2 antag conf,EBI2 ag,bGal counter
COc1ccc(Cn2ccnc2SCC(=O)Nc2ccc(F)cc2F)cc1,-4,.,.,3,.,.,.,.
O=S(=O)(c1ccc(F)c(F)c1)N1CCN(S(=O)(=O)c2cccs2)CC1,0,-13,2,-3,6,.,.,.
COc1ccc(OCC(O)CNC(C)c2ccccc2)cc1 (configuration not stated),22,-6,0,-3,-3,.,.,.
Cc1ccc(-c2nnn(CC(=O)N(CC(=O)NC3CCCC3)c3ccccc3F)n2)o1,8,-26,-1,7,10,.,.,.
CCCCCCSc1ccc(-c2nc3ccc(C)cn3c2NCc2ccccc2)cc1,53*,3,-7,0,3,54*!,1,2
CC(C)(C)CC(C)(C)c1ccc(O)c(Cc2ccc(Cl)cc2Cl)c1,75*,.,.,-5,43,42,-2,-15
O=C(CSc1nnc(-c2c[nH]c3ccccc23)o1)NCC1CCCO1 (configuration not stated),-8,6,2,-3,-1,.,.,.
O=C(CSc1nnc(-c2ccc(O)cc2)n1Cc1ccco1)N1CCc2ccccc2C1,76*,-4,-1,0,10,15,0,1
C/C(=N\NC(=O)c1cccc(S(=O)(=O)N2CCOCC2)c1)c1ccc(C#N)cc1,2,10,6,-6,9,.,.,.
Cc1nc(N2CCCCC2C)c2c(C)c(C(=O)Nc3cccc(C(F)(F)F)c3)sc2n1 (configuration not stated),76*,-6,1,-3,9,19,2,5
COc1cc(/C=C2\SC(=S)N(NC(C)=O)C2=O)ccc1OC(=O)c1ccco1,-23,-13,-7,27,47,.,.,.
O=C(/C=C/c1ccccc1)N1CCN(S(=O)(=O)c2ccc(F)cc2)CC1,79*,5,-1,4,6,68*,0,6
S=c1[nH]nc(-c2cc(-c3ccccc3)n[nH]2)n1/N=C/c1ccccc1,51*,20,2,0,16,50,1,9
